A short description of experiment [1]: nonspecific flux increase, KCNQ1-free cells – parental CHO cells, counter-screen for KCNQ1 potentiator project (AID 493006;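 active = duplicate-averaged activation above buffer control mean plus 5 SD of those controls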). As to conditions: parental CHO-K1 cells, FluxOR thallium flux, at 10 µM; active compounds read high. The gist of the method:
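Assay system: Untransfected host CHO-K1 cells with FluxOR thallium dye | Probe or stimulus: Potassium/thallium depolarization pulse | Schedule: Overnight 37 °C plating, 90 min RT dye, 20 min compound | Detection: Kinetic thallium-flux fluorescence | Read-out: Max-minus-min fluorescence over baseline, percent of buffer-to-R-L3 span | Benchmarks: Low control buffer, high control R-L3 activator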

For experiment [2], the target named is Potassium voltage-gated channel subfamily KQT member 1 (Homo sapiens) (UniProt P51787). In words: enhancement of KCNQ1 channel thallium flux – FluxOR thallium flux, CHO cells, duplicates, confirmation (AID 493007;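 active = potentiation averaged over duplicate wells exceeding buffer-only control mean by more than 3 SD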;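 for outcome: cells depolarized by a potassium plus thallium sulfate stimulus after compound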). The following applies: KCNQ1 cell line, FluxOR thallium flux fluorescence, at 10 µM; active compounds read high, % of reference activator effect, buffer zero. The gist of the method:
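Material: KCNQ1-expressing CHO cell line; Incubation: FluxOR dye loading 90 min, compound exposure 20 min, room temperature; Detection: FluxOR Tl+ flux fluorescence, 10 s baseline plus 110 s recording; Read-out: percent activation between buffer and R-L3 responses; Control set: buffer-only wells as 0% and R-L3 activator as 100%; Replication: duplicate wells per compound.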

Experiment [3] deals with Potassium voltage-gated channel subfamily KQT member 2 (Rattus norvegicus) (UniProt O88943). In words: KCNQ2 thallium flux enhancement – KCNQ2-CHO-K1 cells, selectivity assay for KCNQ1 potentiator project (AID 493009;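 active = mean duplicate potentiation above the buffer control mean plus 5 SD of buffer wells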;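 note: assay conditions were tuned for KCNQ1 rather than KCNQ2 modulators; signal is max minus min fluorescence divided by baseline after thallium stimulus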). The following applies: FluxOR thallium flux fluorescence, at 10 µM; active compounds read high, scaled: buffer 0, activator control 100.
Experiment [4] concerns the target Potassium voltage-gated channel subfamily KQT member 1 (Homo sapiens) (UniProt P51787). In words: KCNQ1 activators by electrophysiology – IonWorks patch clamp, KCNQ1-CHO cells, orthogonal assay for KCNQ1 potentiator project, confirmation (AID 493184). The following applies: automated patch clamp current, at 10 µM; active compounds read high. In a few lines: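 assay system = KCNQ1-expressing CHO cells | medium = external bath solution at pH 7.4 | probe or stimulus = 2,000 ms depolarization, -90 to +40 mV | compound dosing = 10 µM final, single point | measured by = automated voltage clamp, amphotericin B perforated patch | measure = percent current increase versus pre-compound level | replication = duplicates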

Calls of active or inactive are those of the source.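 Rule for the calls, unless noted: active = current rise at least 3 SD above the untreated control mean in each of two repeat wells; inactive = the rest.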

Sequence of Potassium voltage-gated channel subfamily KQT member 2 (Rattus norvegicus) (O88943 whole entry, looked up): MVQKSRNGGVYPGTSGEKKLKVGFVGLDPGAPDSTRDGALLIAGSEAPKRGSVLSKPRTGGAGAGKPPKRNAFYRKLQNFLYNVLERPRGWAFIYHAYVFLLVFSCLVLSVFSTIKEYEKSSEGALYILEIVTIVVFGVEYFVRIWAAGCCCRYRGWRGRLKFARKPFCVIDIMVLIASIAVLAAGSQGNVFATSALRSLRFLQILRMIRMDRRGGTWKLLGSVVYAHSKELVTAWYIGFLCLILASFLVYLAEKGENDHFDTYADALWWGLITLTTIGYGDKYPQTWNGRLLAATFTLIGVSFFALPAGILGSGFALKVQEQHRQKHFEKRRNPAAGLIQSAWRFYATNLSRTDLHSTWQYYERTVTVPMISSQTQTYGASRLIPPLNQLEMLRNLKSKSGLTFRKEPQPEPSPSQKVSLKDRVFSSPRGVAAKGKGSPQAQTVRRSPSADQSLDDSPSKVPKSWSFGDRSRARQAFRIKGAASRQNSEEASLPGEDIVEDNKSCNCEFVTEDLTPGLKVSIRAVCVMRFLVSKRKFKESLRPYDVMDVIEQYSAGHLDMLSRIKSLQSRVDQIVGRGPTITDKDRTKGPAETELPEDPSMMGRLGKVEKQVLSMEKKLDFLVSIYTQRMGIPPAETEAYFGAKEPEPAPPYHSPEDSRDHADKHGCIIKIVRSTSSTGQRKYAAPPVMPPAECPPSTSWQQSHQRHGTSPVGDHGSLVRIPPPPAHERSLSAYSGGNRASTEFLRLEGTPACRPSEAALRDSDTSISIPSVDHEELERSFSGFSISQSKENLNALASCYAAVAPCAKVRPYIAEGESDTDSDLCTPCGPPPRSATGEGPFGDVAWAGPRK
Sequence of Potassium voltage-gated channel subfamily KQT member 1 (Homo sapiens) (P51787 whole entry, looked up): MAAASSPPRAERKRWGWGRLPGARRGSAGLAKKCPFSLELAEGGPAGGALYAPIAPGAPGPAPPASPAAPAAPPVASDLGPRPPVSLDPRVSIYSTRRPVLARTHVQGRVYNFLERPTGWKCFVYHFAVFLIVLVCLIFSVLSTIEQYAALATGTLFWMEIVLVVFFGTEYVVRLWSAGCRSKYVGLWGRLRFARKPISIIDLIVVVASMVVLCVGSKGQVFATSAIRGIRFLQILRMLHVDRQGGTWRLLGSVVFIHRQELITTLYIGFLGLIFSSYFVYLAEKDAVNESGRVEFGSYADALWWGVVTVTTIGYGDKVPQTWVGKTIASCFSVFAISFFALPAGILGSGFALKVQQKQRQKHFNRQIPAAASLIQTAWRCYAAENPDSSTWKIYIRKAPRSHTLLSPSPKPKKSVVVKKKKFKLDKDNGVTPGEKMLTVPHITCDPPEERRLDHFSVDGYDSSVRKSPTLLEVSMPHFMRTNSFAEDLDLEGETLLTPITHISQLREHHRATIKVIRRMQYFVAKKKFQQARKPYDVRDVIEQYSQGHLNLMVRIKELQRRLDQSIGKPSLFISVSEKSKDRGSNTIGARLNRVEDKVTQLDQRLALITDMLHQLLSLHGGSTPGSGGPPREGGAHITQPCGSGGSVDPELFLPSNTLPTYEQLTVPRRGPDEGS

Take `COc1ccccc1NC(=O)CCN1CCN(c2ccc(Cl)cc2)CC1`: the result in experiment [1], in experiment [2], in experiment [3] and in experiment [4] was inactive.
Turning to `O=C(NC(=S)N1CCc2ccccc21)c1ccccc1`, in experiment [1], the activation was 308% (active). Also, the potentiation in experiment [2] is 162% (active); in experiment [3], 366% (active). For the same molecule, the result in experiment [4] was inactive.
As for `Cc1ccc(Nc2c([N+](=O)[O-])ccc3nonc23)c(C)c1`, the outcome in experiment [1], in experiment [2], in experiment [3] and in experiment [4] was inactive.
As for `Cc1cccc(NC(=O)c2cccnc2)c1`, the result in experiment [1], in experiment [2], in experiment [3] and in experiment [4] was inactive.
For the molecule `Cc1sc2nc(C(C)C)nc(SCC(=O)N3c4ccccc4CC3C)c2c1C` (stereo not given), the activation in experiment [1] is 164% (active). Also, the potentiation in experiment [2] is 47.5% (active); in experiment [3] it was 177% (active). Besides, in experiment [4], the outcome was inactive.
As to `O=c1[nH]cc(S(=O)(=O)c2ccccc2)[nH]1`, the result in experiment [1], in experiment [2], in experiment [3] and in experiment [4] was inactive.
For the molecule `CCOC(=O)CSc1nc(C2CC2)cc(-c2ccc(F)cc2)c1C#N`, the activation in experiment [1] is 166% (active). For the same molecule, the potentiation in experiment [2] was 52% (active); in experiment [3], 160% (active). In addition, the result in experiment [4] was inactive.
With `COc1ccc([N+](=O)[O-])cc1NC(=O)c1cccnc1`, the result in experiment [1], in experiment [2], in experiment [3] and in experiment [4] was inactive.
With `O=C(COc1ccccc1)N1CCN(S(=O)(=O)c2cccs2)CC1`, the outcome in experiment [1], in experiment [2], in experiment [3] and in experiment [4] was inactive.
Regarding `O=C(c1cccnc1)N1N=C2CCCCCC2C1(O)C(F)(F)F` (stereo not given), the outcome in experiment [1], in experiment [2], in experiment [3] and in experiment [4] was inactive.
For `O=[N+]([O-])c1cc(CN2CCCC2)ccc1Sc1ccc(Cl)cc1`, the result in experiment [1], in experiment [2], in experiment [3] and in experiment [4] was inactive.
For the molecule `CCCCCn1c(=O)c(F)cn(Cc2ccc(OC)c([N+](=O)[O-])c2)c1=O`, the result in experiment [1], in experiment [2], in experiment [3] and in experiment [4] was inactive.
Turning to `O=C(NC1CCCC1)C(c1cccnc1)N(C(=O)c1csnn1)C1CC1` (stereo not given), the result in experiment [1], in experiment [2], in experiment [3] and in experiment [4] was inactive.
Regarding `C=CCNC(=S)Nc1sc2c(c1C(=O)OCC)CC(C(C)C)OC2` (stereo not given), the activation in experiment [1] is 268% (active). The potentiation in experiment [2] is 132% (active); in experiment [3], 246% (active). The result in experiment [4] was inactive.
Turning to `COCCCN=C1NN=C(c2cc(C)n(-c3ccccc3F)c2C)CS1`, the outcome in experiment [1], in experiment [2], in experiment [3] and in experiment [4] was inactive.
Take `CSc1nc2sc3c(c2c(=S)[nH]1)CC(C)(C)OC3`: the activation in experiment [1] was 528% (active). Besides, the results for the potentiation in experiment [2] and in experiment [3] were 298% (active) and 652% (active), respectively. Moreover, the outcome in experiment [4] was inactive.
In the case of `O=C(CCC(=O)N1CCOc2ccc(Cl)cc21)NCCN1CCOCC1`, the outcome in experiment [1], in experiment [2], in experiment [3] and in experiment [4] was inactive.
With `CCOC(=O)Nc1ccc2c(c1)N(CCCN(C)C)c1ccccc1CC2`, the result in experiment [1], in experiment [2], in experiment [3] and in experiment [4] was inactive.
As for `CCOC(=O)Cc1csc(NC(=S)NC(=O)c2ccccc2C)n1`, the activation in experiment [1] was 201% (active). Further, the potentiation in experiment [2] was 45.5% (active); in experiment [3], 200% (active). Moreover, in experiment [4], the outcome was inactive.
For the molecule `Cc1cccc(-n2c(=S)[nH]c3sc4c(c3c2=O)CCc2ccccc2-4)c1`, the activation in experiment [1] was 240% (active). Also, the potentiation in experiment [2] was 149% (active); in experiment [3], 330% (active). The result in experiment [4] was inactive.
For `Cc1cc(Br)ccc1OCC(=O)NNC(=O)c1cnccn1`, the result in experiment [1], in experiment [2], in experiment [3] and in experiment [4] was inactive.
With `COc1ccc(C)cc1NC(=O)C(=O)NNC(=O)c1ccco1`, the activation in experiment [1] is 377% (active). In addition, the potentiation in experiment [2] is 109% (active); in experiment [3], 363% (active). For the same molecule, the outcome in experiment [4] was inactive.
`O=C(COc1ccccc1)NC(=S)N1CCc2ccccc21`: the outcome in experiment [1], in experiment [3] and in experiment [4] was inactive. Moreover, in experiment [2], the potentiation is 20% (active).
With `O=S(=O)(/C=C/c1ccccc1)n1cnc2ccccc21`, the outcome in experiment [1], in experiment [2], in experiment [3] and in experiment [4] was inactive.
For the molecule `Cc1ccc(C2c3c(-c4ccccc4O)n[nH]c3C(=O)N2Cc2ccncc2)cc1` (stereo not given), the result in experiment [1], in experiment [2], in experiment [3] and in experiment [4] was inactive.
With `CSc1ccccc1NC(=O)c1ccc2c(c1)CCN2S(C)(=O)=O`, the result in experiment [1], in experiment [2], in experiment [3] and in experiment [4] was inactive.
`CC(C)(C)C1C/C(=C/c2ccccn2)C(=O)/C(=C/c2ccccn2)C1` (stereo not given): the outcome in experiment [1], in experiment [2], in experiment [3] and in experiment [4] was inactive.
Take `O=C(Nc1ccc(C(=O)O)cc1)/C(=C\c1ccc2c(c1)OCO2)NC(=O)c1ccc(Br)cc1`: the result in experiment [1], in experiment [2], in experiment [3] and in experiment [4] was inactive.
For `COc1cccc(C(=O)NNC(=O)C(=O)Nc2ccc(C)cc2)c1`, in experiment [1], the activation is 206% (active). Moreover, the potentiation in experiment [2] was 92% (active); in experiment [3] it was 308% (active). Moreover, the outcome in experiment [4] was inactive.
For `O=S(=O)(NC(=S)NC1CCCCC1)c1ccc(Br)cc1` the same measures were 200% (active), 52% (active), 190% (active) and “inactive”.

These data come from PubChem BioAssay.
